Reference: ChEMBL document CHEMBL4316619 (Bioorg Med Chem Lett, 2019)
Calls of active or inactive are those of the source. The rule behind the calls is not given here.

Columns and labels:
Saccharomyces cerevisiae = experiment: Effect on growth of Yeast 9526-6-2 harboring pYES at 50 uM measured up to 60 hrs; format: organism-based; settings: in vivo
Outline: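 Control yeast carrying empty pYES and NS1-expressing NS1-pYES strain grown with DMSO or compound at 50 μM. Growth measured as OD600 at 22, 42 and 60 h.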

Influenza A virus H3N2 = experiment: Antiviral activity against Influenza A virus (A/Brisbane/10/2007(H3N2)) infected in MDCK cells assessed as reduction in virus-induced cytopathic effect measured on day 5 by Celltiter-Glo luminescence assay; format: functional, organism-based; settings: 120 h
Outline: (§1)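 MDCK cells were infected with seasonal influenza A strains through NIAID resources and scored for protection from virus-induced cell death. Compounds were tested at four concentrations (0.8, 4, 20, 100 μM). EC50/EC90 (reduction of viral cell death) and CC50 (reduction of cell viability) were derived in μM, and SI50 = CC50/EC50.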

[1] = target: Luciferin 4-monooxygenase (Photinus pyralis) (UniProt P08659); experiment: Effect on firefly luciferase activity expressed in 293 cells at 50 uM by luminescence assay; format: cell-based
Sequence of Luciferin 4-monooxygenase (Photinus pyralis) (P08659 whole entry): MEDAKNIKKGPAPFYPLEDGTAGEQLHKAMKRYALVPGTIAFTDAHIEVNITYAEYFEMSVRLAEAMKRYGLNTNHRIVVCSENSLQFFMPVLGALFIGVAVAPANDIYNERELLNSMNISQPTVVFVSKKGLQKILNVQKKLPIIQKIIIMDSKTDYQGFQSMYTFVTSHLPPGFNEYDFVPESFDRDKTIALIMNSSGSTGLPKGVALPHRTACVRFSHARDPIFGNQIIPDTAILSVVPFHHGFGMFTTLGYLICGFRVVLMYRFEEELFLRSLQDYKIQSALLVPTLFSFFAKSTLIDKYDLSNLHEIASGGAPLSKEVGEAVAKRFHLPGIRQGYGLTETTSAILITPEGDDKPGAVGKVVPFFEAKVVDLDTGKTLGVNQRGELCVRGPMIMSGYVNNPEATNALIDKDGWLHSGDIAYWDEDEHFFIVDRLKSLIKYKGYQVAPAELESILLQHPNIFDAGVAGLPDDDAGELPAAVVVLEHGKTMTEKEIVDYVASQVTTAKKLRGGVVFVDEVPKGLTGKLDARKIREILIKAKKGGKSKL

Influenza B virus = experiment: Antiviral activity against Influenza B virus (B/Brisbane/60/2008) infected in MDCK cells assessed as reduction in virus-induced cytopathic effect measured on day 5 by Celltiter-Glo luminescence assay; format: functional, organism-based
Influenza A virus [2] = experiment: Antiviral activity against Influenza A virus (A/California/7/2009(H1N1)) infected in MDCK cells assessed as reduction in virus-induced cytopathic effect measured on day 5 by Celltiter-Glo luminescence assay; format: functional, organism-based; settings: 120 h; outline: as §1
Influenza A virus [3] = experiment: Effect on NS1 protein expression in Influenza A virus A/PR/8/34 (H1N1) infected in MDCK cells at 20 uM by Western blot analysis; format: functional, organism-based; settings: A/Puerto Rico/8/1934(H1N1)
Outline: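 MDCK cells, uninfected or infected with A/PR/8/34, treated with DMSO or compound at 20 μM. NS1 protein detected by Western blot, with α-tubulin as loading control.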

[4] = Aqueous kinetic solubility of the compound; format: physicochemical; settings: buffer
MDCK [5] = experiment: Cytotoxicity against MDCK cells assessed as reduction in cell viability measured after 48 hrs by CellTiter Glo assay; format: cell-based, Canis lupus familiaris; settings: dog
Outline: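 MDCK cells were incubated with compound under the conditions of the 48 h replication assay. Cytotoxicity was read with the CellTiter-Glo ATP viability assay. Follow-up viability testing used 5, 10, 50 and 100 μM.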

[6] = target: Non-structural protein 1 (Influenza A virus (strain A/Puerto Rico/8/1934 H1N1)) (UniProt P03496); experiment: Inhibition of Influenza A virus A/PR/8/34 (H1N1) NS1 expressed in 293 cells assessed as increase in poly(I:C)-induced IFN-beta reporter activity treated 16 hrs […] measured after 24 hrs by luciferase reporter gene assay; format: cell-based; settings: Influenza A virus (A/Puerto Rico/8/1934(H1N1))
Sequence of Non-structural protein 1 (Influenza A virus (strain A/Puerto Rico/8/1934 H1N1)) (P03496 whole entry): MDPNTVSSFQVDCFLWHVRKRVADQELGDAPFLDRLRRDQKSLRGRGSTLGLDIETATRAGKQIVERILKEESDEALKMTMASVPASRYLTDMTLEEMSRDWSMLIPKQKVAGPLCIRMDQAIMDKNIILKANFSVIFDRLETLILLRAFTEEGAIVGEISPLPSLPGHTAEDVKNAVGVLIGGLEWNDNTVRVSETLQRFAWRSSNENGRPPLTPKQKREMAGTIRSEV
Outline: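 293 cells co-transfected with a human IFN-β promoter-driven firefly luciferase reporter and NS1 expression constructs. At 16 h post-transfection, poly(I:C) 50 μg/mL plus compound (20 μM) or 1% DMSO added for a further 24 h; luciferase read by luminometer. Untransfected cells serve as baseline.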

Influenza A virus [7] = experiment: Antiviral activity against Influenza A virus A/PR/8/34 (H1N1) infected in MDCK cells assessed as fold reduction in virus titer at 10 uM measured after 48 hrs by hemagglutination assay relative to control; format: functional, A/Puerto Rico/8/1934(H1N1)
Outline: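 MDCK cells were infected with A/PR/8/34 (H1N1) at MOI 0.1 and incubated with compound for 48 h. Supernatant virus was then quantified by hemagglutination assay and standard TCID50 analysis. The single-concentration screen used 10 μM and reports fold reduction in titer. Dose-response runs used triplicate cultures, with percent titer decrease back-calculated from TCID50.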

[8] = target: Non-structural protein 1 (Influenza A virus (strain A/Puerto Rico/8/1934 H1N1)) (UniProt P03496); experiment: Inhibition of NS1 in Influenza A virus A/PR/8/34 (H1N1) infected in MDCK cells assessed as restoration of protein-induced reduction in IFN-beta mRNA expression at 20 uM measured after 6 hrs by RT-PCR analysis; format: cell-based; settings: Influenza A virus (A/Puerto Rico/8/1934(H1N1))
Outline: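 MDCK cells infected with A/PR/8/34 at MOI 2 and incubated 6 h with compound at 20 μM. Cells harvested; IFN-β and β-actin mRNA detected by RT-PCR. Poly(I:C) lane serves as positive control for IFN-β induction.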

[9] = Stability of the compound in mouse liver microsomes assessed as parent compound remaining measured after 30 mins; format: ADME, Microsome; settings: read-out: Stability
Outline: (§2)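 Mouse liver microsomes; percent parent compound remaining measured at 0, 15 and 30 min.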

[10] = Apparent permeability across basolateral to apical side in human Caco2 cells measured after 2 hrs; format: ADME, cell-based; settings: caco-2, 2 h
Outline: (§3)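 Permeability was measured across Caco-2 monolayers in both directions, apical to basolateral and basolateral to apical. […] Runs were done with and without 3% BSA, and mass recovery (%) was reported for each direction. Efflux ratio = Papp B→A / Papp A→B.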

[11] = Apparent permeability across apical to basolateral side in human Caco2 cells measured after 2 hrs; format: ADME, cell-based; settings: caco-2, 2 h; outline: as §3
[12] = Stability of the compound in mouse liver microsomes assessed as parent compound remaining measured after 15 mins; format: ADME, Microsome; settings: read-out: Stability; outline: as §2
[13] = Stability of the compound in mouse liver microsomes assessed as parent compound remaining measured immediately; format: ADME, Microsome; settings: read-out: Stability; outline: as §2
[14] = (§4) Cytotoxicity against MDCK cells assessed as reduction in cell viability measured on day 5 by Celltiter-Glo luminescence assay; format: cell-based, Canis lupus familiaris; settings: dog, MDCK cells; outline: as §1
[15] = AUC (infinity) in C57BL/6 mouse plasma at 30 mg/kg, ip; format: ADME, organism-based; parameters: dose 30 mg/kg, route intraperitoneal, time infinity
Outline: (§5)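 Male C57BL/6 mice received a single intraperitoneal dose of 30 mg/kg (N=3). Compound concentrations were followed over time in plasma, liver and lung. Tmax, Cmax, terminal t1/2, AUClast and AUCINF were derived from the mean concentration-time profiles.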

[16] = Toxicity in C57BL/6 mouse assessed as effect on lungs at 30 mg/kg, ip; format: organism-based; settings: in vivo
[17] = Toxicity in C57BL/6 mouse assessed as effect on liver at 30 mg/kg, ip; format: organism-based; settings: in vivo
[18] = Cmax in C57BL/6 mouse lung at 30 mg/kg, ip; format: ADME, organism-based; parameters: dose 30 mg/kg, route intraperitoneal; outline: as §5
[19] = AUClast in C57BL/6 mouse liver at 30 mg/kg, ip; format: ADME, organism-based; parameters: dose 30 mg/kg, time 0 - last, route intraperitoneal; outline: as §5
[20] = Tmax in C57BL/6 mouse liver at 30 mg/kg, ip; format: ADME, organism-based
Outline: (§6)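 Male C57BL/6 mice, single intraperitoneal 30 mg/kg dose, N=3. Plasma, liver and lung concentrations followed over time to give concentration-time profiles, from which Tmax, Cmax, terminal t1/2, AUClast and AUCINF were derived.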

[21] = Tmax in C57BL/6 mouse lung at 30 mg/kg, ip; format: ADME, organism-based; outline: as §6
[22] = Cmax in C57BL/6 mouse liver at 30 mg/kg, ip; format: ADME, organism-based; parameters: dose 30 mg/kg, route intraperitoneal; outline: as §5
[23] = Toxicity in C57BL/6 mouse assessed as adverse effect at 30 mg/kg, ip; format: organism-based; settings: in vivo
[24] = AUC (infinity) in C57BL/6 mouse lung at 30 mg/kg, ip; format: ADME, organism-based; parameters: dose 30 mg/kg, route intraperitoneal, time infinity; outline: as §5
[25] = AUC (infinity) in C57BL/6 mouse liver at 30 mg/kg, ip; format: ADME, organism-based; parameters: dose 30 mg/kg, time infinity, route intraperitoneal; outline: as §5
[26] = AUClast in C57BL/6 mouse lung at 30 mg/kg, ip; format: ADME, organism-based; parameters: dose 30 mg/kg, route intraperitoneal, time 0 - last; outline: as §5
[27] = Tmax in C57BL/6 mouse plasma at 30 mg/kg, ip; format: ADME, organism-based; settings: C57BL/6, mouse, plasma, read-out: Tmax; outline: as §6
[28] = Terminal half life in C57BL/6 mouse liver at 30 mg/kg, ip; format: ADME, organism-based; settings: read-out: beta t1/2 (converted); outline: as §6
[29] = Terminal half life in C57BL/6 mouse plasma at 30 mg/kg, ip; format: ADME, organism-based; settings: C57BL/6, mouse, plasma, read-out: beta t1/2 (converted); outline: as §6
[30] = AUClast in C57BL/6 mouse plasma at 30 mg/kg, ip; format: ADME, organism-based; parameters: dose 30 mg/kg, route intraperitoneal, time 0 - last; outline: as §5
[31] = Cmax in C57BL/6 mouse plasma at 30 mg/kg, ip; format: ADME, organism-based; parameters: dose 30 mg/kg, route intraperitoneal; settings: C57BL/6, mouse, plasma, read-out: Cmax; outline: as §5
[32] = Terminal half life in C57BL/6 mouse lung at 30 mg/kg, ip; format: ADME, organism-based; settings: read-out: beta t1/2 (converted); outline: as §6
MDCK [33] = experiment: as §4; format: cell-based, Canis lupus familiaris; settings: dog, mdck; outline: as §1

SMILES | Activity (Saccharomyces cerevisiae) | EC50 (Influenza A virus H3N2) [µM] | EC90 (Influenza A virus H3N2) [µM] | Activity [1] | Activity (Influenza B virus) | EC50 (Influenza A virus [2]) [µM] | EC90 (Influenza A virus [2]) [µM] | Activity (Influenza A virus [3]) | Kinetic_solubility [4] [µM] | Activity (MDCK [5]) | inhibition [6] | fold change (FC) (Influenza A virus [7]) | inhibition [8] | remaining at 0.5 h [9] [%] | Papp [10] [×10⁻⁶ cm/s] | Papp [11] [×10⁻⁶ cm/s] | remaining at 0.25 h [12] [%] | remaining at 0 min [13] [%] | CC50 at 5 day [14] [µM] | also measured
Cc1nn(-c2ccc(Cl)cc2)c2nc(N)c(C#N)c(-c3ccc(O)c(O)c3)c12 | Non-Toxic | > 50 | > 50 | inactive | inactive | > 50 | > 50 | inactive | 1.9 | Non-Toxic | Active | 256 | Active | 90 | 2.64 | 0.34 | 93 | 100 | 20.4 to 31.9 | –
COc1cc(-c2ccnc3c2c(C)nn3-c2cccc(C(F)(F)F)c2)ccc1O | Non-Toxic | – | – | – | – | – | – | – | 1.7 | Non-Toxic | – | – | – | 16 | 0.38 | 0.13 | 25 | 100 | 24.5 to 49 | AUC(0-inf) [15]: 5970 ng·h/mL; Activity [16]: Non-Toxic; Activity [17]: Non-Toxic; Cmax [18]: 36200 ng/mL; AUC(0-t) [19]: 119000 ng·h/mL; Tmax [20]: 4.98 min; Tmax [21]: 4.98 min; Cmax [22]: 64000 ng/mL; Activity [23]: Non-Toxic; AUC(0-inf) [24]: 49100 ng·h/mL; AUC(0-inf) [25]: 120000 ng·h/mL; AUC(0-t) [26]: 49100 ng·h/mL; Tmax [27]: 4.98 min; half-life [28]: 5.3 h; half-life [29]: 5.2 h; AUC(0-t) [30]: 5960 ng·h/mL; Cmax [31]: 4470 ng/mL; half-life [32]: 5 h
COc1cc(-c2c(C#N)c(N)nc3c2c(C)nn3-c2ccc(F)cc2)ccc1O | Non-Toxic | 10.1 | > 50 | inactive | inactive | 2.1 | 4.6 | inactive | 3 | Non-Toxic | Active | 256 | Active | 60 | – | – | 74 | 100 | 24.7 to 48.3 | –
CCOc1cc(-c2c(C#N)c(O)nc3c2c(C)nn3-c2ccc(F)cc2)ccc1O | – | 47.6 | > 50 | – | inactive | 1.7 | 4.9 | – | – | Non-Toxic | – | 2 | – | – | – | – | – | – | – | CC50 (MDCK [33]): > 50 µM
